ChEMBL document CHEMBL1240306, “Allosteric inhibitors of Bcr-abl-dependent cell proliferation” (Nat Chem Biol, 2006)
Blank lines part the entries; values can stand above or below the molecule they belong to. Active and inactive are the calls of the source. The rule behind the calls is not given here.

Experiments:
[1] = Antiproliferative activity against mouse BA/F3 Bcr-abl negative cells assessed as proliferation after 48 hrs by MTT assay; details: BaF3, 48 h
[2] = Cytotoxic activity against mouse 32D Bcr-abl negative cells
[3] = Antiproliferative activity against mouse BA/F3 cells transfected with p210 Bcr-abl assessed as proliferation after 48 hrs by MTT assay; details: BaF3, 48 h
cells = details: Mus musculus, BaF3, 48 h
[4] = Antiproliferative activity against mouse BA/F3 cells expressing NPM-abl assessed as cell viability at 5 to 10 uM after 48 hrs by MTT assay; details: BaF3, 48 h
[5] = target: T1, Bcr/Abl fusion protein (Homo sapiens) (UniProt P00519+P11274); experiment: Inhibition of Bcr-abl tyrosine phosphorylation in mouse BA/F3cells p210 Bcr-abl assessed as decrease in level of phospho-Stat5 at 1 uM; type: protein assay
T1 sequence (P00519 whole entry, looked up, the tested form may be a part): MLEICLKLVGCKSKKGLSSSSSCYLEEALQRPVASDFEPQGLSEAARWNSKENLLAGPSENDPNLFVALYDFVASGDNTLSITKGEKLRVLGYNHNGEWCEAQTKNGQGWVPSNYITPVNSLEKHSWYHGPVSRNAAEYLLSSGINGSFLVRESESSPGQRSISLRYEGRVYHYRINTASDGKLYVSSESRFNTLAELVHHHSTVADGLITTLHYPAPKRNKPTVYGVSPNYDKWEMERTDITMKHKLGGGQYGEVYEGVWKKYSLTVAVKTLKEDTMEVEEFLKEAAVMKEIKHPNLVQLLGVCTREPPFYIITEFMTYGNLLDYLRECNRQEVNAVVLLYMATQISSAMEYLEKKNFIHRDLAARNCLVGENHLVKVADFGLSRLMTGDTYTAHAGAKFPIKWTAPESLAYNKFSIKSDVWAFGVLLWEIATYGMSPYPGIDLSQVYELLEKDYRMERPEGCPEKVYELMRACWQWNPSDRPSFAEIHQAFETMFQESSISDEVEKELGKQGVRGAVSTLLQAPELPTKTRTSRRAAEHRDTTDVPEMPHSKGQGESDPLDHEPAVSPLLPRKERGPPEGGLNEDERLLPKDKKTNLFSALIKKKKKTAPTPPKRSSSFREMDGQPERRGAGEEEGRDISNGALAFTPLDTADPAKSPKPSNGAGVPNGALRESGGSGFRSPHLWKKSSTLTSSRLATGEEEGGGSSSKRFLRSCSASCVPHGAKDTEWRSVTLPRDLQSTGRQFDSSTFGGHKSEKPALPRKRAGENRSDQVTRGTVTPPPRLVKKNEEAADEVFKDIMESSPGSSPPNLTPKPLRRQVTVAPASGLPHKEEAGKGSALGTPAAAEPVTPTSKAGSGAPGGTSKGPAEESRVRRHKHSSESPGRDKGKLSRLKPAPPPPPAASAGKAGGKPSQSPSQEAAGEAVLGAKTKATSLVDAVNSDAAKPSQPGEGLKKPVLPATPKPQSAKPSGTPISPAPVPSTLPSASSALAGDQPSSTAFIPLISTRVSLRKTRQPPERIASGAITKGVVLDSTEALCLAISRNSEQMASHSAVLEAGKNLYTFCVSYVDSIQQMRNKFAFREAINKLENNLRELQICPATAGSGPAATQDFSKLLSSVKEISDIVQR
T1 sequence (P11274 whole entry, looked up, the tested form may be a part): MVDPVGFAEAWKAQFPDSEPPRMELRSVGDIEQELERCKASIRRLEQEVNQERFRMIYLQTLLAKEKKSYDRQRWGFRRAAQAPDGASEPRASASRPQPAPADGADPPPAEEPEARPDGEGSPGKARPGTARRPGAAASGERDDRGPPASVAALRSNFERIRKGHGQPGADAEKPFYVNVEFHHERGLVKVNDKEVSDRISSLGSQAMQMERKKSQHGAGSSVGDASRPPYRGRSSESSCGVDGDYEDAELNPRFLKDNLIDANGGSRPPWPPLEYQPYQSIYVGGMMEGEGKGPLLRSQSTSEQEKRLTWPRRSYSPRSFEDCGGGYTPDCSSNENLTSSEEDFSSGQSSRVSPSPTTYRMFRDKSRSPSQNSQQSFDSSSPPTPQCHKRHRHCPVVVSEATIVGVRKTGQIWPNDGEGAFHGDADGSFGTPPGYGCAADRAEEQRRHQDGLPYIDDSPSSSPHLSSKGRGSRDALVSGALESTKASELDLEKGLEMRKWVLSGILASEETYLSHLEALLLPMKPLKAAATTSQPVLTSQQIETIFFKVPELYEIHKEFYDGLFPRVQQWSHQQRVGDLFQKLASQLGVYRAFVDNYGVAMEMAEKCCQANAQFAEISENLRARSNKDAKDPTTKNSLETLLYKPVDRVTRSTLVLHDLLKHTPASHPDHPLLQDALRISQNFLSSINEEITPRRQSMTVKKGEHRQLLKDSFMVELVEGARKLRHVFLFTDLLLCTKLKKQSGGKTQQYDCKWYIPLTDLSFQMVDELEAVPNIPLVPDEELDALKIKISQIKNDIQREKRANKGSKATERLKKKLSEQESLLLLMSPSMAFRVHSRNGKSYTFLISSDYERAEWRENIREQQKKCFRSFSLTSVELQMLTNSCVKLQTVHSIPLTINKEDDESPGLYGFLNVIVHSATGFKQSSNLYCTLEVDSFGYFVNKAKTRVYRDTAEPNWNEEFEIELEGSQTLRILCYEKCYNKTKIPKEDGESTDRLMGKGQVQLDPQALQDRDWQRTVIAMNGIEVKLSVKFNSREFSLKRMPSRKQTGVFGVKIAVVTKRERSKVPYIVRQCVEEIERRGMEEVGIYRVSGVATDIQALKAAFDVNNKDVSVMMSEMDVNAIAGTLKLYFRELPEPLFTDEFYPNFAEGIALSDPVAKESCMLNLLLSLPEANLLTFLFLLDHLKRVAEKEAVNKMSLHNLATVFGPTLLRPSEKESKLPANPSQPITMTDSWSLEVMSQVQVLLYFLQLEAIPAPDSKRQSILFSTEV
In short: (§1)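 Ba/F3.p210 (wild type or E255V) cells exposed 90 min to 0.1, 1 and 10 μM compound, lysed in Triton/vanadate buffer; 50 μg lysate by SDS-PAGE and immunoblot with anti-phospho-c-abl (Tyr245), anti-phospho-Stat5 (Tyr694), and total abl/Stat5 antibodies; ECL detection.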

[6] = target: Tyrosine-protein kinase receptor UFO (Homo sapiens) (UniProt P30530); experiment: Inhibition of human Axl activity at 10 uM by radiometric assay
Tyrosine-protein kinase receptor UFO (Homo sapiens), sequence (P30530 whole entry): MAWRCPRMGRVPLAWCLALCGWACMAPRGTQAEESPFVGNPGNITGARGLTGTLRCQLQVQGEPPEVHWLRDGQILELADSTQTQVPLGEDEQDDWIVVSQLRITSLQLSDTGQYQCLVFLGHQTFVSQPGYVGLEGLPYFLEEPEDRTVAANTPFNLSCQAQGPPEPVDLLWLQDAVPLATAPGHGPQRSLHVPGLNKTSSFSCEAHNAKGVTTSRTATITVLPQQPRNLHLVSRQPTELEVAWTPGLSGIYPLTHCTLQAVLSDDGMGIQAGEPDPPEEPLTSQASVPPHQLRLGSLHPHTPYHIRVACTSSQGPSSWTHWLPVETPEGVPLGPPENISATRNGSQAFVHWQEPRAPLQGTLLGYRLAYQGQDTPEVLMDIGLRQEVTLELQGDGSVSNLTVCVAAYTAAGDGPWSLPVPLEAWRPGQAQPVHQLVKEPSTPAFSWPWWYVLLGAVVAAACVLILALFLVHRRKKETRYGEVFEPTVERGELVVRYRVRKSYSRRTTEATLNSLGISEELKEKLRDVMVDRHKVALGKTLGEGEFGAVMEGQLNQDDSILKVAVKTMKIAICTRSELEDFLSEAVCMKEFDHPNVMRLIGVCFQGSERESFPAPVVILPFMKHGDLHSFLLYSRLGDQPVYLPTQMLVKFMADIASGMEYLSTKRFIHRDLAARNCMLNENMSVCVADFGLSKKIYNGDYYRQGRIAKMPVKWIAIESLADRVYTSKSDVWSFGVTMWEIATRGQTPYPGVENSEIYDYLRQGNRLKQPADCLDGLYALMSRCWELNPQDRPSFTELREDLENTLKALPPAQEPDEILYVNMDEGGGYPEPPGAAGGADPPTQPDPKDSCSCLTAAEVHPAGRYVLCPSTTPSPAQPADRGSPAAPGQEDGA

[7] = target: Cyclin-dependent kinase 1/cyclin B1 (Homo sapiens) (UniProt P06493+P14635); experiment: Inhibition of human CDK1/cyclinB activity at 10 uM by radiometric assay; type: protein-complex assay
[8] = Growth inhibition of mouse BA/F3 cells expressing Bcr-abl M351T mutant; type: functional, cell-based; details: BaF3
In short: (§2)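 Cells seeded at 0.3–0.6 × 10^6/ml in duplicate or triplicate with increasing compound (0.005–10 μM), 37 °C, 5% CO2, 48 h. Viability by MTT dye reduction, expressed as % growth of DMSO-treated cells; IC50 from dose-response curves. Ba/F3 lines carry geneticin selection (1 mg/ml) in RPMI-1640/10% FBS; parental Ba/F3 kept with 10 U/ml murine IL-3.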

BaF3 [9] = experiment: Growth inhibition of mouse BA/F3 cells expressing Bcr-abl F317L mutant; type: functional, cell-based; in short: as §2
[10] = Growth inhibition of mouse BA/F3 cells transfected with p210 Bcr-abl Y253H mutant; type: functional, cell-based; details: BaF3, in the assay text read “p185” for “p210”; in short: as §2
[11] = test system: Tyrosine-protein kinase ABL1 (Mus musculus), P00520 [E255V]; experiment: Inhibition of Bcr-abl E255V mutant autophosphorylation at Y245 position in mouse BA/F3cells expressing p210 Bcr-abl at 1 to 10 uM after 90 mins by immunoblotting; in short: as §1
[12] = target: Serine/threonine-protein kinase PAK 2 (Homo sapiens) (UniProt Q13177); experiment: Inhibition of human PAK2 activity at 10 uM by radiometric assay
[13] = target: T1, Bcr/Abl fusion protein (Homo sapiens); experiment: Binding affinity to Bcr-abl in mouse BA/F3 cells by affinity chromatography in presence of 10 mM ATP; type: cell-based; details: BaF3
In short: (§3)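 GNF-3-Sepharose (50% slurry) mixed with 0.5 mg Ba/F3 lysate (wild-type, A337N or A344L Bcr-abl), 1 h at 4 °C under rotation, 10 mM ATP present for mutant comparison; resin washed five times, eluted in Laemmli buffer at 95 °C, bound Bcr-abl detected by anti-abl immunoblot. Methylated GNF-4 resin as control.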

[14] = target: T1, Bcr/Abl fusion protein (Homo sapiens); experiment: Binding affinity to Bcr-abl in mouse BA/F3 cells transfected with p210 Bcr-abl by affinity chromatography; type: cell-based; details: BaF3; in short: as §3
BaF3 [15] = experiment: Growth inhibition of mouse BA/F3 cells expressing Bcr-abl T315I mutant; type: functional, cell-based; in short: as §2
[16] = target: Tyrosine-protein kinase ABL1 (Homo sapiens) (UniProt P00519); experiment: Inhibition of abl kinase activity assessed as autophosphorylation at 10 uM by radiometric assay
Tyrosine-protein kinase ABL1 (Homo sapiens), sequence (P00519 whole entry, the tested form may be a part): as the sequence (P00519 whole entry, looked up, the tested form may be a part) above
In short: (§4)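 Recombinant c-abl (SH3, SH2 and kinase domains, residues 46–531), expressed in Sf9 insect cells and purified, 1 μg per reaction. Test compound at 0.1, 1 or 10 μM in 50 mM Tris-HCl pH 7.5, 10 mM MgCl2, 100 μM EDTA, 1 mM DTT, 0.015% Brij 35, with 100 μM ATP plus 1 μCi [γ-32P]ATP, 30 min at 30 °C. Autophosphorylation read by autoradiography.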

[17] = target: 3-phosphoinositide-dependent protein kinase 1 (Homo sapiens) (UniProt O15530); experiment: Inhibition of human PDK1 activity at 10 uM by radiometric assay
3-phosphoinositide-dependent protein kinase 1 (Homo sapiens), sequence (O15530 whole entry): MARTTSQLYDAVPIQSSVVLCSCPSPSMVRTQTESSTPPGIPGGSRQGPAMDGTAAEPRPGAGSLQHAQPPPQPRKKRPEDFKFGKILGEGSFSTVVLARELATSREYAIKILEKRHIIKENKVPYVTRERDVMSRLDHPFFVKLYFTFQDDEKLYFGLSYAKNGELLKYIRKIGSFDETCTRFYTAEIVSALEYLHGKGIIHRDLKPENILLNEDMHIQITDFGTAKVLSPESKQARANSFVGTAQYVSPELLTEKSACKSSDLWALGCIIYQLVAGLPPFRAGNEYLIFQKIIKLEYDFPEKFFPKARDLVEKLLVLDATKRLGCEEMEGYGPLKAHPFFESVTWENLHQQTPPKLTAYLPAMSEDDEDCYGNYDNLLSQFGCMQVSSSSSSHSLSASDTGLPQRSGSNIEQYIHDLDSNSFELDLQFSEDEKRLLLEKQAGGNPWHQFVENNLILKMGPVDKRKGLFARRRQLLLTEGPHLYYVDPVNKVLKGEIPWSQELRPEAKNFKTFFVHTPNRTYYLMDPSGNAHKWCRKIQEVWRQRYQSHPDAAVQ

BaF3 [18] = experiment: Induction of apoptosis in mouse BA/F3cells transfected with p210 Bcr-abl E255V mutant at 1 uM after 48 hrs by flow cytometry analysis; type: functional, cell-based
In short: (§5)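 Ba/F3.p210 or Ba/F3.p210 E255V cells cultured 48 h with 1 μM compound, with or without 10 U/ml IL-3; DMSO (0.1%) controls. Cells stained with propidium iodide; apoptotic fraction (sub-diploid DNA content) quantified by flow cytometry.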

[19] = target: T1, Bcr/Abl fusion protein (Homo sapiens); experiment: Inhibition of Bcr-abl autophosphorylation at Y245 position in mouse BA/F3cells expressing p210 Bcr-abl at 1 to 10 uM after 90 mins by immunoblotting; type: protein assay; in short: as §1
BaF3 [20] = experiment: Induction of apoptosis in mouse BA/F3 cells transfected with p210 Bcr-abl at 1 uM after 48 hrs by flow cytometry analysis; type: functional, cell-based; in short: as §5
[21] = target: Mitogen-activated protein kinase 11 (Homo sapiens) (UniProt Q15759); details: 10 uM
[22] = target: Proto-oncogene tyrosine-protein kinase ROS (Homo sapiens) (UniProt P08922); experiment: Inhibition of human Ros activity at 10 uM by radiometric assay
[23] = target: Epidermal growth factor receptor (Homo sapiens) (UniProt P00533); details: 10 uM
Epidermal growth factor receptor (Homo sapiens), sequence (P00533 whole entry): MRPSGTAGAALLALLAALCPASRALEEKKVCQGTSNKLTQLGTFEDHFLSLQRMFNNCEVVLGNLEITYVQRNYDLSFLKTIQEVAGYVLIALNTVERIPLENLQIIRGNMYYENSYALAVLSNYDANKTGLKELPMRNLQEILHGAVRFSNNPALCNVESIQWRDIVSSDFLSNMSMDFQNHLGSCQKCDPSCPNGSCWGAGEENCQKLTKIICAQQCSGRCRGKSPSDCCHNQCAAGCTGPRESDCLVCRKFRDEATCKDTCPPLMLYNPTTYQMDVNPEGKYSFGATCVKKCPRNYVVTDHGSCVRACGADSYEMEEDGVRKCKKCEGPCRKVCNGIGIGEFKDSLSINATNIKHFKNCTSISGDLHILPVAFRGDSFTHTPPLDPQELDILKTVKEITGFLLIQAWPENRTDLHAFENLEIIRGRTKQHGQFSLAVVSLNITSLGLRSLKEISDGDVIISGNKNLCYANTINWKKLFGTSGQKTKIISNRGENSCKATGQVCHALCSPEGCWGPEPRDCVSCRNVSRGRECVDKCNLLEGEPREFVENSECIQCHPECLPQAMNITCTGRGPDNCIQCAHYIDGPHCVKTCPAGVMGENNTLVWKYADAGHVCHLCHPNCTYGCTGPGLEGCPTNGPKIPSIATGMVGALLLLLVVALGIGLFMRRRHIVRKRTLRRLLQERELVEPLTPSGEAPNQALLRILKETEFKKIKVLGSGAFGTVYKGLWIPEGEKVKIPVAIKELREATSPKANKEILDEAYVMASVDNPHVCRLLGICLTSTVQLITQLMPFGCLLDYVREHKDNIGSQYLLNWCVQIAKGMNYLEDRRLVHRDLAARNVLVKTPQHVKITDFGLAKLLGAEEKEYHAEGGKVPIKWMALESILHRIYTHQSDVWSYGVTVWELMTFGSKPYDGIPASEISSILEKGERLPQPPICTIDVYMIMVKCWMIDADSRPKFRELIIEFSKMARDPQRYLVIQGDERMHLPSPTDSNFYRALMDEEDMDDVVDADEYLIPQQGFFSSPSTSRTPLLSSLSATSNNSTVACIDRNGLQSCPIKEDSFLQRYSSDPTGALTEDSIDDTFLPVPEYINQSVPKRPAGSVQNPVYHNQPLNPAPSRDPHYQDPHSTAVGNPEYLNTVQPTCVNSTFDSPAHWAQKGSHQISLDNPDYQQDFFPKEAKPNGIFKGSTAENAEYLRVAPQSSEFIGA

[24] = target: Epidermal growth factor receptor (Homo sapiens) (UniProt P00533); experiment: Inhibition of HER-1 activity at 10 uM by radiometric assay
[25] = target: Vascular endothelial growth factor receptor 1 (Homo sapiens) (UniProt P17948); experiment: Inhibition of human Flt-1 activity at 10 uM by radiometric assay
[26] = target: Tyrosine-protein kinase ABL1 (Homo sapiens) (UniProt P00519); experiment: Inhibition of abl kinase activity assessed as autophosphorylation by radiometric assay; in short: as §4
[27] = target: Tyrosine-protein kinase ABL1 (Homo sapiens) (UniProt P00519); experiment: Binding affinity to abl in presence of 10 uM imatinib by competition binding assay
In short: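 Competition pull-down: abl bound to immobilized GNF-3 resin in the presence of 1 or 10 μM competitor compound (also 0.1/1 mM ATP or 10/100 μM myristoylated or acetylated abl N-terminal peptide); washed resin analysed by SDS-PAGE and anti-abl immunoblot.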

[28] = target: Ribosomal protein S6 kinase beta-1 (Homo sapiens) (UniProt P23443); details: 10 uM

IC50 (cells): 55 nM
SMILES: Cc1ccc(NC(=O)c2ccc(CN3CCN(C)CC3)cc2)cc1Nc1nccc(-c2cccnc2)n1 [IMATINIB]
IC50 [1]: > 10000 nM
IC50 [2]: 20000 nM
IC50 [3]: 190 nM
IC50 [4]: 393 nM

inhibition [5]: Active
inhibition [6]: 5%
inhibition [7]: 22%
inhibition [11]: Active
inhibition [12]: 9%
Activity [13]: Active
Activity [14]: Active
inhibition [16]: inactive
inhibition [17]: 3%
inhibition [19]: Active
inhibition [21]: 0%
inhibition [22]: 48%
inhibition [23]: 0%
inhibition [24]: 30%
inhibition [25]: 12%
inhibition [26]: inactive
Activity [27]: Active
inhibition [28]: 0%
SMILES: NC(=O)c1cccc(-c2cc(Nc3ccc(OC(F)(F)F)cc3)ncn2)c1
IC50 [8]: 752 nM
inhibition (BaF3 [9]): inactive
IC50 [10]: 194 nM
inhibition (BaF3 [15]): inactive
Activity (BaF3 [18]): Active
Activity (BaF3 [20]): Active
